Reference: ChEMBL document CHEMBL3091328, “Synthesis, DNA-binding abilities and anticancer activities of triazole-pyrrolo[2,1-c][1,4]benzodiazepines hybrid scaffolds” (Bioorg Med Chem Lett, 2013)
Activity calls are given as the source filed them. No cut-off for these calls is given here.

Key:
[1] = test system: A-375; test: Downregulation of cyclin D1 mRNA expression in human A375 cells at 5 uM after 24 hrs by RT-PCR analysis; assay type: functional, cell-based
How it was run: (§1)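 A375 cells treated 24 h at 5 μM; p53, p21, p27 and cyclin D1 transcripts quantified by qPCR, normalised to β-actin in each sample, compared with control.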

[2] = test system: A-375; test: Upregulation of p27 mRNA expression in human A375 cells at 5 uM after 24 hrs by RT-PCR analysis; assay type: functional, cell-based; how it was run: as §1
[3] = test system: A-375; test: Upregulation of p53 mRNA expression in human A375 cells at 5 uM after 24 hrs by RT-PCR analysis; assay type: functional, cell-based; how it was run: as §1
[4] = test system: A-375; test: Upregulation of p21 mRNA expression in human A375 cells at 5 uM after 24 hrs by RT-PCR analysis; assay type: functional, cell-based; how it was run: as §1
[5] = test system: A-375; test: Induction of apoptosis in human A375 cells assessed as decrease in Bcl-XL protein level at 5 uM after 24 hrs by Western blotting analysis; assay type: functional, cell-based
How it was run: (§2)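 Lysates from A375 cells exposed 24 h to 5 μM, or to a range of concentrations, immunoblotted with specific antibodies against Bcl-2, Bcl-xL, Bax, Bad, caspase-3 and PARP; actin probed as loading control; three separate experiments.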

[6] = test system: A-375; test: Induction of apoptosis in human A375 cells assessed as decrease in Bcl-2 protein level at 5 uM after 24 hrs by Western blotting analysis; assay type: functional, cell-based; how it was run: as §2
[7] = test system: A-375; test: Induction of apoptosis in human A375 cells assessed as increase in Bad protein level at 5 uM after 24 hrs by Western blotting analysis; assay type: functional, cell-based; how it was run: as §2
[8] = test system: A-375; test: Induction of apoptosis in human A375 cells assessed as increase in Bax protein level at 5 uM after 24 hrs by Western blotting analysis; assay type: functional, cell-based; how it was run: as §2
[9] = test system: A-375; test: Cell cycle arrest in human A375 cells assessed as accumulation at G2/M phase after 24 hrs by propidium iodide staining-based flow cytometry (reference value: 15.2 +/- 0.6%); assay type: functional
[10] = test system: A-375; test: Cell cycle arrest in human A375 cells assessed as accumulation at S phase after 24 hrs by propidium iodide staining-based flow cytometry (reference value: 11.8 +/- 0.1%); assay type: functional
[11] = test system: A-375; test: Cell cycle arrest in human A375 cells assessed as accumulation at G1 phase after 24 hrs by propidium iodide staining-based flow cytometry (reference value: 65.3 +/- 0.1%); assay type: functional
[12] = test system: A-375; test: Cell cycle arrest in human A375 cells assessed as accumulation at sub-G1 phase after 24 hrs by propidium iodide staining-based flow cytometry (reference value: 7.7 +/- 0.1%); assay type: functional
[13] = test system: A-375; test: Cytotoxicity against human A375 cells assessed as cell survival after 12 to 24 hrs by MTT assay relative to control; assay type: functional, cell-based
How it was run: (§3)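 A375 cells seeded at 10,000 per well, attached overnight, then exposed in triplicate to 0, 1, 3 or 5 μM for 0, 12 or 24 h; viability by MTT absorbance versus untreated control; IC50 taken as mean of dose-response curves from three experiments.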

[14] = test system: A-375; test: Cytotoxicity against human A375 cells assessed as cell survival at 1 to 5 uM by MTT assay relative to control; assay type: functional, cell-based; settings: TDE = time-dependent effect; how it was run: as §3
[15] = test system: A-375; test: Cytotoxicity against human A375 cells assessed as cell survival at 1 to 5 uM after 12 hrs by MTT assay relative to control; assay type: functional, cell-based; how it was run: as §3
[16] = test system: B16; test: Cytotoxicity against mouse B16 cells assessed as cell survival at 5 uM after 24 hrs by MTT assay relative to control; assay type: functional; settings: B16, 24 h, read-out: Survival
How it was run: (§4)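 Cells exposed to agent at 5 µM for 24 h, then growth and viability measured by MTT assay. Survival given as percent of untreated control.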

[17] = Cytotoxicity against human skin fibroblasts assessed as cell survival at 5 uM after 24 hrs by MTT assay relative to control; set-up: species or system Skin fibroblast; settings: read-out: Survival; how it was run: as §4
[18] = test system: Ca9-22; test: Cytotoxicity against human Ca9-22 cells assessed as cell survival at 5 uM after 24 hrs by MTT assay relative to control; assay type: functional; settings: Ca9-22, 24 h, read-out: Survival; how it was run: as §4
[19] = test system: HEK-293T; test: Cytotoxicity against human 293T cells assessed as cell survival at 5 uM after 24 hrs by MTT assay relative to control; assay type: functional; settings: read-out: Survival; how it was run: as §4
[20] = test system: A549; test: Cytotoxicity against human A549 cells assessed as cell survival at 5 uM after 24 hrs by MTT assay relative to control; assay type: functional; settings: A549, 24 h, read-out: Survival; how it was run: as §4
[21] = test system: A2058; test: Cytotoxicity against human A2058 cells assessed as cell survival at 5 uM after 24 hrs by MTT assay relative to control; assay type: functional; settings: A2058, 24 h, read-out: Survival; how it was run: as §4
[22] = Cytotoxicity against human RPMI7951 cells assessed as cell survival at 5 uM after 24 hrs by MTT assay relative to control; assay type: functional; settings: RPMI-7951, 24 h, read-out: Survival; how it was run: as §4
[23] = test system: A-375; test: Cytotoxicity against human A375 cells assessed as cell survival at 5 uM after 24 hrs by MTT assay relative to control; assay type: functional; settings: A-375, 24 h, read-out: Survival; how it was run: as §4
[24] = test system: A-375; test: Induction of apoptosis in human A375 cells at 5 uM after 24 hrs by AnnexinV-FITC/propidium iodide staining-based fluorimetric analysis (reference value: 2.6%); assay type: functional
[25] = test system: A-375; test: Induction of apoptosis in human A375 cells assessed as decrease in Bcl-XL protein level after 24 hrs by Western blotting analysis; assay type: functional, cell-based; how it was run: as §2
[26] = test system: A-375; test: Induction of apoptosis in human A375 cells assessed as decrease in Bcl-2 protein level after 24 hrs by Western blotting analysis; assay type: functional, cell-based; how it was run: as §2
[27] = test system: A-375; test: Induction of apoptosis in human A375 cells assessed as cleavage of PARP after 24 hrs by Western blotting analysis; assay type: functional, cell-based; how it was run: as §2
[28] = test system: A-375; test: Induction of apoptosis in human A375 cells assessed as cleavage of caspase-3 after 24 hrs by Western blotting analysis; assay type: functional, cell-based; how it was run: as §2
[29] = test system: A-375; test: Induction of apoptosis in human A375 cells assessed as increase in Bad protein level after 24 hrs by Western blotting analysis; assay type: functional, cell-based; how it was run: as §2
[30] = test system: A-375; test: Induction of apoptosis in human A375 cells assessed as increase in Bax protein level after 24 hrs by Western blotting analysis; assay type: functional, cell-based; how it was run: as §2
[31] = test system: Escherichia coli; test: Binding affinity to Escherichia coli pBR322 DNA assessed as DNA unwinding at 10 to 1000 uM after 12 hrs by agarose gel electrophoresis
How it was run: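 Negatively supercoiled pBR322 plasmid (0.4 μg) incubated 12 h in TE buffer with increasing compound concentrations (0–1000 μM); samples run 2.5 h on 1% agarose gel; unwinding read as reduced mobility.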

Row | SMILES | Activity [1] | Activity [2] | Activity [3] | Activity [4] | Activity [5] | Activity [6] | Activity [7] | Activity [9] | Activity [10] | Activity [11] | Activity [12] | Activity [15] | viability at 5 µM [16] | viability at 24 h, 5 µM [17] | viability at 5 µM [18] | viability at 5 µM [19] | viability at 5 µM [20] | viability at 5 µM [21] | viability at 5 µM [22] | viability at 5 µM [23] | other results
1 | COc1cc2c(cc1OC/C=C\Cn1cc(-c3ccccc3OC)nn1)N=C[C@@H]1CCCN1C2=O | Active | Active | Active | Active | Active | Active | Active | 1.3% | 5.1% | 81.9% | 11.7% | inactive | 66.3% | 84.7% | 105% | 51.1% | 102% | 63.1% | 75.1% | 58.4% | Activity [8]: Active; Activity [13]: Dose-dependent effect; Activity [14]: tde; Activity [24]: 11.1%
2 | COc1cc2c(cc1OC/C=C/Cn1cc(-c3ccccc3OC)nn1)N=C[C@@H]1CCCN1C2=O |  |  |  |  |  |  |  | 5.1% | 8.1% | 69.5% | 17.3% | inactive | 98.9% | 100% | 95.6% | 55% | 91% | 57.9% | 83% | 58.4% | 
3 | COc1cc2c(cc1O)N=C[C@@H]1CCCN1C2=O |  |  |  |  |  |  |  |  |  |  |  |  | 66.8% | 89.7% | 94.4% | 55.2% | 85.4% | 54.8% | 61.6% | 52.2% | 
4 | COc1cc2c(cc1OC/C=C/Cn1cc(-c3ccccc3)nn1)N=C[C@@H]1CCCN1C2=O |  |  |  |  |  |  |  | 5.5% | 9.7% | 77.8% | 7% | inactive | 33.9% | 93% | 61.2% | 78% | 70% | 53.3% | 79.1% | 69.6% | 
5 | COc1ccc(-c2cn(C/C=C/COc3cc4c(cc3OC)C(=O)N3CCC[C@H]3C=N4)nn2)cc1 |  |  |  |  |  |  |  | 5.1% | 7.4% | 73.6% | 13.9% | inactive | 75.2% | 104% | 84.1% | 40% | 81% | 49.2% | 80.1% | 69.2% | 
6 | COc1cc2c(cc1OC/C=C\Cn1cc(-c3ccccc3)nn1)N=C[C@@H]1CCCN1C2=O | Active | Active | Active | Active | Active | Active | Active | 2.2% | 5.9% | 83% | 8.9% | inactive | 33.9% | 87.7% | 25.6% | 74.1% | 65.6% | 45.7% | 55.9% | 22.4% | Activity [25]: Dose-dependent effect; Activity [26]: Dose-dependent effect; Activity [27]: Dose-dependent effect; Activity [28]: Dose-dependent effect; Activity [29]: Dose-dependent effect; Activity [30]: Dose-dependent effect; Activity [8]: Active; Activity [31]: Active; Activity [13]: Dose-dependent effect; Activity [14]: tde; Activity [24]: 23.1%
7 | COc1cccc(-c2cn(C/C=C/COc3cc4c(cc3OC)C(=O)N3CCC[C@H]3C=N4)nn2)c1 |  |  |  |  |  |  |  | 3.5% | 7.5% | 71.4% | 17.6% | inactive | 107% | 107% | 97.5% | 40% | 86% | 62.8% | 87.2% | 58.3% | 
8 | COc1cccc(-c2cn(C/C=C\COc3cc4c(cc3OC)C(=O)N3CCC[C@H]3C=N4)nn2)c1 | Active | Active | Active | Active | Active | Active | Active | 3.3% | 6.7% | 82.3% | 7.7% | inactive | 74.2% | 90.4% | 50% | 42.8% | 100% | 40.7% | 65.3% | 48.4% | Activity [8]: Active; Activity [13]: Dose-dependent effect; Activity [14]: tde; Activity [24]: 16.4%
9 | COc1ccc(-c2cn(C/C=C\COc3cc4c(cc3OC)C(=O)N3CCC[C@H]3C=N4)nn2)cc1 | Active | Active | Active | Active | Active | Active | Active | 3.4% | 7.2% | 82.3% | 7.1% | inactive | 62.8% | 90.3% | 55.5% | 46.7% | 98.2% | 42% | 66.4% | 38.7% | Activity [8]: Active; Activity [13]: Dose-dependent effect; Activity [14]: tde; Activity [24]: 12.1%
